Assays:
[1] = test system: p300-ZZ; assay: 1H,15N HSQC NMR titration, p300-ZZ; format: binding, human; conditions: authors' conclusion from NMR titration
Procedure, shortened: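 Human p300 ZZ (aa 1663–1713) carried an N-terminal His-tag and was expressed in BL21(DE3) RIL in M9 with 15NH4Cl and 0.05 mM ZnCl2. Induction was 0.2 mM IPTG, overnight at 18 °C. Protein was Ni-NTA purified and the tag cleaved. 0.1 mM sample in 20 mM Tris-HCl pH 7.0, 100 mM NaCl, 5 mM DTT, 8% D2O. Unlabeled HAT domain (1:2) was added first, then H3 peptide; chemical shift changes were monitored at 298K.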

[2] = test system: BD-RING-PHD (BRP) region of p300; assay: 1H,15N HSQC NMR titration, p300 BD-RING-PHD; format: binding, human; conditions: 15N-labeled BD-RING-PHD, 298K, pH 7.0
[3] = test system: chromatin in H1299 cells; assay: Chromatin association of FLAG-p300BRPHZT; format: cell-based, human; conditions: H1299 stable cells, ChIP-western and salt fractionation
Procedure, shortened: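 H1299 cells stably expressing FLAG-p300-BRPHZT variants were used. For protein-ChIP, cells were formaldehyde-crosslinked and nuclear lysates sonicated, then pulled down overnight at 4 °C on anti-FLAG M2 agarose. Beads were washed in low-salt, high-salt and LiCl buffers, and bound protein was read by western blot. For salt fractionation, cells were swollen in hypotonic HEPES buffer and nuclei isolated, then nuclei were extracted 30 min at 4 °C in glycerol wash buffer with 75 mM NaCl and the supernatant collected.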

[4] = test system: histone acetylation in H1299 cells; assay: Histone acetylation levels in H1299 stable cells; format: cell-based, human; conditions: n = 3; for H3K4, H3K9 and H4 acetylation / Increase of H3K18 and H3K27 acetylation: p300-BRPHZT
[5] = test system: chromatin of H1299 cells (FLAG, H3K18ac, H3K27ac); assay: ChIP-seq / ChIP-qPCR in H1299 stable cells; format: cell-based, human; conditions: for Chromatin binding / H3K18ac and H3K27ac occupancies: ChIP-seq, H1299
Procedure, shortened: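 H1299 cells (RPMI, 10% FBS) were lentivirally transduced with FLAG-p300-BRPHZT (wild type or mutant) and blasticidin-selected for 4–6 days. Cells were crosslinked with 1% formaldehyde for 10 min, quenched with 125 mM glycine, and nuclei were lysed in 1% SDS buffer and sonicated. Chromatin was immunoprecipitated overnight at 4 °C with 2–4 μg antibody, washed in low-salt, high-salt and LiCl buffers, and reverse-crosslinked. DNA went to SYBR qPCR (IgG or H3 normalization, two negative-control loci) or sequencing.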

Molecule	Association of p300 BRPHZT with chromatin [3]	H3K4, H3K9 and H4 acetylation [4]	Increase of H3K18 and H3K27 acetylation [4]	Chromatin binding [5]	H3K18ac and H3K27ac occupancies [5]	other results
H4_1–9(Ser1): H4_1–9(Ser1) (SGRGKGGKG)						Binding to p300-ZZ [1]: almost negligible binding
HAT-ZZ: HAT-ZZ domain (aa 1287–1713, Y1467F) (protein, left off: His-tag, N-terminal, cleaved) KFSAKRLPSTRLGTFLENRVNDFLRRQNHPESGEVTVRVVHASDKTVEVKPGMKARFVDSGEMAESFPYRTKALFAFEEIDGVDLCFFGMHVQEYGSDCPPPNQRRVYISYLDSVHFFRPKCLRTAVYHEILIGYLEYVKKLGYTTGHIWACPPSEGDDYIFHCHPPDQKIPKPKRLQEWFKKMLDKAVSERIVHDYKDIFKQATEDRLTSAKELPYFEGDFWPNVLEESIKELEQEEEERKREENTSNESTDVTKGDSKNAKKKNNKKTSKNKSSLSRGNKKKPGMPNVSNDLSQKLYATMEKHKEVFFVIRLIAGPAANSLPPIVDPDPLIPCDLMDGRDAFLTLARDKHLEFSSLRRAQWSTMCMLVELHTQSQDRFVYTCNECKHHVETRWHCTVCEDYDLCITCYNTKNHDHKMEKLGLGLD						Interaction with BD-RING-PHD [2]: weakened
N1671A: p300 BRPHZT loss-of-function mutation of ZZ (protein, left off: FLAG, end not stated, kept) TQSSPAPGQSKKKIFKPEELRQALMPTLEALYRQDPESLPFRQPVDPQLLGIPDYFDIVKSPMDLSTIKRKLDTGQYQEPWQYVDDIWLMFNNAWLYNRKTSRVYKYCSKLSEVFEQEIDPVMQSLGYCCGRKLEFSPQTLCCYGKQLCTIPRDATYYSYQNRYHFCEKCFNEIQGESVSLGDDPSQPQTTINKEQFSKRKNDTLDPELFVECTECGRKMHQICVLHHEIIWPAGFVCDGCLKKSARTRKENKFSAKRLPSTRLGTFLENRVNDFLRRQNHPESGEVTVRVVHASDKTVEVKPGMKARFVDSGEMAESFPYRTKALFAFEEIDGVDLCFFGMHVQEYGSDCPPPNQRRVYISYLDSVHFFRPKCLRTAVYHEILIGYLEYVKKLGYTTGHIWACPPSEGDDYIFHCHPPDQKIPKPKRLQEWYKKMLDKAVSERIVHDYKDIFKQATEDRLTSAKELPYFEGDFWPNVLEESIKELEQEEEERKREENTSNESTDVTKGDSKNAKKKNNKKTSKNKSSLSRGNKKKPGMPNVSNDLSQKLYATMEKHKEVFFVIRLIAGPAANSLPPIVDPDPLIPCDLMDGRDAFLTLARDKHLEFSSLRRAQWSTMCMLVELHTQSQDRFVYTCAECKHHVETRWHCTVCEDYDLCITCYNTKNHDHKMEKLGLGLDDESNNQQAAATQSPGDSRRLSIQRCIQSLVHACQCRNANCSLPSCQKMKRVVQHTKGCKRKTNGGCPICKQLIALCCYHAKHCQENKCPVPFCLNIKQKLRQQQLQHRLQQAQMLRR	substantially reduced	without affecting	greatly attenuated	incapable of gaining the chromatin binding	no increase	
D1690A (protein, left off: FLAG, end not stated, kept) TQSSPAPGQSKKKIFKPEELRQALMPTLEALYRQDPESLPFRQPVDPQLLGIPDYFDIVKSPMDLSTIKRKLDTGQYQEPWQYVDDIWLMFNNAWLYNRKTSRVYKYCSKLSEVFEQEIDPVMQSLGYCCGRKLEFSPQTLCCYGKQLCTIPRDATYYSYQNRYHFCEKCFNEIQGESVSLGDDPSQPQTTINKEQFSKRKNDTLDPELFVECTECGRKMHQICVLHHEIIWPAGFVCDGCLKKSARTRKENKFSAKRLPSTRLGTFLENRVNDFLRRQNHPESGEVTVRVVHASDKTVEVKPGMKARFVDSGEMAESFPYRTKALFAFEEIDGVDLCFFGMHVQEYGSDCPPPNQRRVYISYLDSVHFFRPKCLRTAVYHEILIGYLEYVKKLGYTTGHIWACPPSEGDDYIFHCHPPDQKIPKPKRLQEWYKKMLDKAVSERIVHDYKDIFKQATEDRLTSAKELPYFEGDFWPNVLEESIKELEQEEEERKREENTSNESTDVTKGDSKNAKKKNNKKTSKNKSSLSRGNKKKPGMPNVSNDLSQKLYATMEKHKEVFFVIRLIAGPAANSLPPIVDPDPLIPCDLMDGRDAFLTLARDKHLEFSSLRRAQWSTMCMLVELHTQSQDRFVYTCNECKHHVETRWHCTVCEDYALCITCYNTKNHDHKMEKLGLGLDDESNNQQAAATQSPGDSRRLSIQRCIQSLVHACQCRNANCSLPSCQKMKRVVQHTKGCKRKTNGGCPICKQLIALCCYHAKHCQENKCPVPFCLNIKQKLRQQQLQHRLQQAQMLRR	substantially reduced	without affecting	greatly attenuated	incapable of gaining the chromatin binding	no increase	
WT p300-BRPHZT: p300 BD-RING-PHD-HAT-ZZ-TAZ2 region (BRPHZT, amino acids 1035–1830) (protein, left off: FLAG, end not stated, kept) TQSSPAPGQSKKKIFKPEELRQALMPTLEALYRQDPESLPFRQPVDPQLLGIPDYFDIVKSPMDLSTIKRKLDTGQYQEPWQYVDDIWLMFNNAWLYNRKTSRVYKYCSKLSEVFEQEIDPVMQSLGYCCGRKLEFSPQTLCCYGKQLCTIPRDATYYSYQNRYHFCEKCFNEIQGESVSLGDDPSQPQTTINKEQFSKRKNDTLDPELFVECTECGRKMHQICVLHHEIIWPAGFVCDGCLKKSARTRKENKFSAKRLPSTRLGTFLENRVNDFLRRQNHPESGEVTVRVVHASDKTVEVKPGMKARFVDSGEMAESFPYRTKALFAFEEIDGVDLCFFGMHVQEYGSDCPPPNQRRVYISYLDSVHFFRPKCLRTAVYHEILIGYLEYVKKLGYTTGHIWACPPSEGDDYIFHCHPPDQKIPKPKRLQEWYKKMLDKAVSERIVHDYKDIFKQATEDRLTSAKELPYFEGDFWPNVLEESIKELEQEEEERKREENTSNESTDVTKGDSKNAKKKNNKKTSKNKSSLSRGNKKKPGMPNVSNDLSQKLYATMEKHKEVFFVIRLIAGPAANSLPPIVDPDPLIPCDLMDGRDAFLTLARDKHLEFSSLRRAQWSTMCMLVELHTQSQDRFVYTCNECKHHVETRWHCTVCEDYDLCITCYNTKNHDHKMEKLGLGLDDESNNQQAAATQSPGDSRRLSIQRCIQSLVHACQCRNANCSLPSCQKMKRVVQHTKGCKRKTNGGCPICKQLIALCCYHAKHCQENKCPVPFCLNIKQKLRQQQLQHRLQQAQMLRR					evident increase	Global levels of acetylation at all sites tested ([4]; whole cell extract): increased; Number of p300-BRPHZT binding sites (FLAG ChIP-seq) ([5]; M2 Flag antibody, H1299, MACS p ≤1e−8): 679
N1132A: p300 BRPHZT BD mutation that abrogates acetyllysine binding (protein, left off: FLAG, end not stated, kept) TQSSPAPGQSKKKIFKPEELRQALMPTLEALYRQDPESLPFRQPVDPQLLGIPDYFDIVKSPMDLSTIKRKLDTGQYQEPWQYVDDIWLMFNNAWLYARKTSRVYKYCSKLSEVFEQEIDPVMQSLGYCCGRKLEFSPQTLCCYGKQLCTIPRDATYYSYQNRYHFCEKCFNEIQGESVSLGDDPSQPQTTINKEQFSKRKNDTLDPELFVECTECGRKMHQICVLHHEIIWPAGFVCDGCLKKSARTRKENKFSAKRLPSTRLGTFLENRVNDFLRRQNHPESGEVTVRVVHASDKTVEVKPGMKARFVDSGEMAESFPYRTKALFAFEEIDGVDLCFFGMHVQEYGSDCPPPNQRRVYISYLDSVHFFRPKCLRTAVYHEILIGYLEYVKKLGYTTGHIWACPPSEGDDYIFHCHPPDQKIPKPKRLQEWYKKMLDKAVSERIVHDYKDIFKQATEDRLTSAKELPYFEGDFWPNVLEESIKELEQEEEERKREENTSNESTDVTKGDSKNAKKKNNKKTSKNKSSLSRGNKKKPGMPNVSNDLSQKLYATMEKHKEVFFVIRLIAGPAANSLPPIVDPDPLIPCDLMDGRDAFLTLARDKHLEFSSLRRAQWSTMCMLVELHTQSQDRFVYTCNECKHHVETRWHCTVCEDYDLCITCYNTKNHDHKMEKLGLGLDDESNNQQAAATQSPGDSRRLSIQRCIQSLVHACQCRNANCSLPSCQKMKRVVQHTKGCKRKTNGGCPICKQLIALCCYHAKHCQENKCPVPFCLNIKQKLRQQQLQHRLQQAQMLRR	substantially reduced					p300-BRPHZT occupancy and H3K18ac and H3K27ac levels at target gene regions ([5]; ChIP-qPCR, H1299, n = 3): decrease

— PMC6482957 (Nature structural & molecular biology, 2018)
